Experimental data published in ChEMBL document CHEMBL3352378, “Novel carbazole inhibits phospho-STAT3 through induction of protein-tyrosine phosphatase PTPN6” (J Med Chem, 2014).
Active and inactive are the calls of the source. The rule behind the calls is not given here.

Target: Signal transducer and activator of transcription 3 (Homo sapiens) (UniProt P40763)
Assay: Inhibition of STAT3C-mediated transcription in human Hs578T cells at 1 uM after 24 hrs by luciferase reporter gene assay
Format: cell-based
Conditions: Hs-578T
Outline: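 HS578T cells co-transfected with a constitutively active STAT3 (STAT3C) expression vector and the APRE-Luc reporter. Treated at 1 μM for 24 h, with JAK2 inhibitor AZD1480 for comparison. Luciferase measured; mean ± SD of triplicates.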

Signal transducer and activator of transcription 3 (Homo sapiens), sequence (P40763 whole entry): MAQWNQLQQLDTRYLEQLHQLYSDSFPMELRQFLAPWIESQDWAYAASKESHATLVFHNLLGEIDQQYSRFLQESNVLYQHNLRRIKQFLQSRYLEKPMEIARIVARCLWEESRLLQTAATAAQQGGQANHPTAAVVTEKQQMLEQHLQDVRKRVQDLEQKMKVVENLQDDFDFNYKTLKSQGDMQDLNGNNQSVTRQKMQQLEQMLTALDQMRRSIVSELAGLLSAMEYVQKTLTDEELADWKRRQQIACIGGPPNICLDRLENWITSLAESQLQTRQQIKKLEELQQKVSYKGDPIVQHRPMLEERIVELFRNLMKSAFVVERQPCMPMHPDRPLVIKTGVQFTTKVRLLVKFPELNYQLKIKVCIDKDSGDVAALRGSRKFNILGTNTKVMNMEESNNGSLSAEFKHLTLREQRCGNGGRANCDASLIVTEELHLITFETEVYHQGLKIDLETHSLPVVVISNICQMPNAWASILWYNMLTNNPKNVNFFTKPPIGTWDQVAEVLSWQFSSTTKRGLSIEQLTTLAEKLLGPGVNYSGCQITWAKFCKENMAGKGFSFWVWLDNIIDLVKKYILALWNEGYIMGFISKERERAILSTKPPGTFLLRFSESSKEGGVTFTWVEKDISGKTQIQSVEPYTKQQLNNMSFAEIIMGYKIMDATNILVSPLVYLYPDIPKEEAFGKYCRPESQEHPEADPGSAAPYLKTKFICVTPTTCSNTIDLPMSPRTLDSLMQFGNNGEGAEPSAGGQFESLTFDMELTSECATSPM

inhibition: Active
Compound: Cc1cc(Nc2nc(N[C@@H](C)c3ncc(F)cn3)ncc2Cl)[nH]n1
